Measurements reported in ChEMBL document CHEMBL4406821, “Novel dual inhibitors targeting CDK4 and VEGFR2 synergistically suppressed cancer progression and angiogenesis” (Eur J Med Chem, 2019).
The source made the active and inactive calls. The rule behind the calls is not given here.

Experiments:
[1] = target: CDK4/Cyclin D3 (Homo sapiens) (UniProt P11802+P30281); assay: Inhibition of recombinant full length human CDK4/Cyclin D3 using Rb-fragmen as substrate at 1 uM incubated for 40 mins by [gamma-33P]-ATP based radiometric assay relative to control; format: protein-complex assay
Summary of the method: (§1)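 Kinase panel profiling at 1 μM performed by Eurofins KinaseProfiler; percent inhibition reported as mean of two independent experiments.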

T47D = assay: Induction of apoptosis in human T47D cells assessed as increase in late apoptotic cells at 20 to 40 nM incubated for 48 hrs by annexin V FITC and propidium iodide staining based flow cytometry; format: functional, cell-based
Summary of the method: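 Annexin V-FITC/PI double staining with flow-cytometric readout. MDA-MB-231, T-47D, SiHa and HeLa cells were treated with graded concentrations for 48 h. MDA-MB-231 and T-47D were grown in DMEM and SiHa in 1640 medium, each with 10% FBS and 1% penicillin/streptomycin at 37°C under 5% CO2. Early- and late-stage apoptotic fractions were scored.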

MDA-MB-231 [2] = assay: Induction of apoptosis in human MDA-MB-231 cells assessed as decrease in Rb phosphorylation incubated for 48 hrs by Western blot analysis; format: functional, cell-based
Summary of the method: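 Cells were treated for 48 h, washed three times with PBS, and lysed in RIPA buffer. Immunoblots used anti-Rb, anti-phospho-Rb, anti-Ki67 and anti-Bcl-2 (each 1:1000), with β-actin as loading control.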

[3] = target: Tyrosine-protein kinase Blk (Homo sapiens) (UniProt P51451); assay: Inhibition of recombinant full length human BLK at 1 uM using poly(Glu, Tyr) 4:1 as substrate incubated for 40 mins in presence of [gamma-33P]-ATP by scintillation counting method relative to control; summary of the method: as §1
[4] = target: Calcium/calmodulin-dependent protein kinase type 1B (Homo sapiens) (UniProt Q6P2M8); assay: Inhibition of recombinant full length human CAMKIbeta at 1 uM using KKLRRTLSFAEP as substrate incubated for 40 mins in presence of [gamma-33P]-ATP by scintillation counting method relative to control; summary of the method: as §1
Chain of Calcium/calmodulin-dependent protein kinase type 1B (Homo sapiens) (Q6P2M8 whole entry, the tested form may be a part): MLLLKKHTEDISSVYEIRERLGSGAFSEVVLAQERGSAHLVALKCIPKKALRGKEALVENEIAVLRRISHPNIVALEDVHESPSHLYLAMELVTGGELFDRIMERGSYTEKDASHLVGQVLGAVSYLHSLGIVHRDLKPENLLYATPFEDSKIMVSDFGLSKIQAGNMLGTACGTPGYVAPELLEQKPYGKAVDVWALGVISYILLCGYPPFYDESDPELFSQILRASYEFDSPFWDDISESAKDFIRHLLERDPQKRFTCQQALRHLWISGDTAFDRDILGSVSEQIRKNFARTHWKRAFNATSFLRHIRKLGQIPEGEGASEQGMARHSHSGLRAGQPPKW

[5] = target: Ephrin type-A receptor 5 (Homo sapiens) (UniProt P54756); assay: Inhibition of recombinant human EPhA5 (655 to 956 residues) at 1 uM using poly(Glu, Tyr) 4:1 as substrate incubated for 40 mins in presence of [gamma-33P]-ATP by scintillation counting method relative to control
Chain of Ephrin type-A receptor 5 (Homo sapiens) (P54756 whole entry, the tested form may be a part): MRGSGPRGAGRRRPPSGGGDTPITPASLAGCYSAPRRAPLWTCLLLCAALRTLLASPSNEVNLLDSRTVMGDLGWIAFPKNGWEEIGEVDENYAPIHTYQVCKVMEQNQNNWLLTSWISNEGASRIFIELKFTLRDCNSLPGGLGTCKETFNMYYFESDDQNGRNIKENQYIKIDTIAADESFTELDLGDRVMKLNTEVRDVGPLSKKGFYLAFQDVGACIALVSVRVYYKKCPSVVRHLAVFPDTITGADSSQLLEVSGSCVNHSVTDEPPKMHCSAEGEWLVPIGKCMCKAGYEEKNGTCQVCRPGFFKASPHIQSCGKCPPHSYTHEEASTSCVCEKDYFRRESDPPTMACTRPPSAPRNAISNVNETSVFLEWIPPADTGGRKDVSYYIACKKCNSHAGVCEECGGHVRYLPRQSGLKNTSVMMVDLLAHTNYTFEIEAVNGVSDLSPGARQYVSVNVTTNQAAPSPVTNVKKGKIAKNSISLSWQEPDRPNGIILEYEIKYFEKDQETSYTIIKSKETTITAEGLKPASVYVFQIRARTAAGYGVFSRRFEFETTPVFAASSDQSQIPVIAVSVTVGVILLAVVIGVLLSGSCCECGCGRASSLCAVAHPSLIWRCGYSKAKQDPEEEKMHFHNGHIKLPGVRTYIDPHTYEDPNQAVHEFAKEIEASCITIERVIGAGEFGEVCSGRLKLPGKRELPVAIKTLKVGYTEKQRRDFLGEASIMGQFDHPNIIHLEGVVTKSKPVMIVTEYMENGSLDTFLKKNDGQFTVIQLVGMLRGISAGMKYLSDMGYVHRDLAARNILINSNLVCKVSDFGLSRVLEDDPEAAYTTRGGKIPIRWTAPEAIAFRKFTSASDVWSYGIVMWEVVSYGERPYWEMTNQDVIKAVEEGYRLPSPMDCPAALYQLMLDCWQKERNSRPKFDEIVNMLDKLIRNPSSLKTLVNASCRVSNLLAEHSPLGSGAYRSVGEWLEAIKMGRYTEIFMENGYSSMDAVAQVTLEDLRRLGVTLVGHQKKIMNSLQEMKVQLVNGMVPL

[6] = tested on: Mast/stem cell growth factor receptor Kit (Homo sapiens), P10721 [D816V]; assay: Inhibition of recombinant human cKIT D816V mutant (544 to end residues) at 1 uM using poly(Glu, Tyr) 4:1 as substrate incubated for 40 mins in presence of [gamma-33P]-ATP by scintillation counting method relative to control
Summary of the method: (§2)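 Tested at a single 1 uM in an outsourced commercial kinase-profiling panel, read as percent inhibition. Each value is the mean of two independent experiments.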

[7] = target: LIM domain kinase 2 (Homo sapiens) (UniProt P53671); assay: Inhibition of recombinant human LIMK2 at 1 uM incubated for 40 mins in presence of [gamma-33P]-ATP by scintillation counting method relative to control
[8] = target: Myosin-IIIb (Homo sapiens) (UniProt Q8WXR4); assay: Inhibition of recombinant human MYO3B (1 to 326 residues) at 1 uM using RLGRDKYKTLRQIRQ as substrate incubated for 40 mins in presence of [gamma-33P]-ATP by scintillation counting method relative to control
[9] = target: Serine/threonine-protein kinase PAK 5 (Homo sapiens) (UniProt Q9P286); assay: Inhibition of recombinant human PAK5 (425 to end residues) at 1 uM using RRRLSFAEPG as substrate incubated for 40 mins in presence of [gamma-33P]-ATP by scintillation counting method relative to control
Chain of Serine/threonine-protein kinase PAK 5 (Homo sapiens) (Q9P286 whole entry, looked up, the tested form may be a part): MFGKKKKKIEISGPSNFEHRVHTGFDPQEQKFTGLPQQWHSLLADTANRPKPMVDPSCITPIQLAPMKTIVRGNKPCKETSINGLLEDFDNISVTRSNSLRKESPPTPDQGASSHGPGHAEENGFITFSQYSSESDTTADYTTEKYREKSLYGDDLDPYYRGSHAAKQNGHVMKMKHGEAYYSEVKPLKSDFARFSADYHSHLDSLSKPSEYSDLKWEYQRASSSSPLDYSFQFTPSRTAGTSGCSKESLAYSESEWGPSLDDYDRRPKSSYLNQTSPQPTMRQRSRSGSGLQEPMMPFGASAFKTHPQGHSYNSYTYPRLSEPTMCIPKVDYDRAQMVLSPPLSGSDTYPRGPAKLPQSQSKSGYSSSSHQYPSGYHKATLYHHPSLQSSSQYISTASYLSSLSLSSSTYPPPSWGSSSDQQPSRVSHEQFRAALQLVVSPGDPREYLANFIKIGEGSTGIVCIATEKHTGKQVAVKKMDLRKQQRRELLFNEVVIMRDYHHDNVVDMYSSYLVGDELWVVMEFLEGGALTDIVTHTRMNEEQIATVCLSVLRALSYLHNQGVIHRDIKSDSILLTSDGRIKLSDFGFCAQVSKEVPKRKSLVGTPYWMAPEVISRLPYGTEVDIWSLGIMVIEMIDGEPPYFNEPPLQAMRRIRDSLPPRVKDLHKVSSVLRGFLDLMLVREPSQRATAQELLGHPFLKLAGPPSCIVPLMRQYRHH

[10] = target: Death-associated protein kinase 3 (Homo sapiens) (UniProt O43293); assay: Inhibition of recombinant human ZIPK (1 to 290 residues) at 1 uM using KKLNRTLSFAEPG as substrate incubated for 40 mins in presence of [gamma-33P]-ATP by scintillation counting method relative to control
[11] = target: Protein kinase C epsilon type (Homo sapiens) (UniProt Q02156); assay: Inhibition of recombinant human PKCepsilon (2 to end residues) at 1 uM using ERMRPRKRQGSVRRRV as substrate incubated for 40 mins in presence of [gamma-33P]-ATP by scintillation counting method relative to control
Chain of Protein kinase C epsilon type (Homo sapiens) (Q02156 whole entry): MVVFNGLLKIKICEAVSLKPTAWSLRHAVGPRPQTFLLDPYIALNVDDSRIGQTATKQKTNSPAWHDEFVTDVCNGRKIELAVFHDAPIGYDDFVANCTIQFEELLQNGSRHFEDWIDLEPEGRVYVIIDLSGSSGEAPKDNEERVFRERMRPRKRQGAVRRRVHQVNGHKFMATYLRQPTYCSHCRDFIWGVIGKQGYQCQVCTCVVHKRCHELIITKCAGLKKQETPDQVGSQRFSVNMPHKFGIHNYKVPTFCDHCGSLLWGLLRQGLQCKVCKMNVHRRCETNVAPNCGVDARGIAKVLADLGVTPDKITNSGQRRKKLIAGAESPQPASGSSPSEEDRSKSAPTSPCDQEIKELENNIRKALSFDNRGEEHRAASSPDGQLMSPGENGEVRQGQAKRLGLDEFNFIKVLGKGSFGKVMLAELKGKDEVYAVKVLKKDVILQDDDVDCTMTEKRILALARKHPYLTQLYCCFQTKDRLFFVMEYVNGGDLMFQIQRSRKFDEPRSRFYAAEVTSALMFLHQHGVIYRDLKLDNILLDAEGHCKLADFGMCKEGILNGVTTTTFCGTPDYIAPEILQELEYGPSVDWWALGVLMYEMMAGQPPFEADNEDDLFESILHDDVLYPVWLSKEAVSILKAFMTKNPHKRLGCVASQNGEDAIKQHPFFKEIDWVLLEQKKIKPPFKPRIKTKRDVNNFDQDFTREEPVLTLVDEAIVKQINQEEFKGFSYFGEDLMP

[12] = target: Ribosomal protein S6 kinase alpha-1 (Homo sapiens) (UniProt Q15418); assay: Inhibition of recombinant human full length RSK1 at 1 uM using KKKNRTLSVA as substrate incubated for 40 mins in presence of [gamma-33P]-ATP by scintillation counting method relative to control; summary of the method: as §2
Chain of Ribosomal protein S6 kinase alpha-1 (Homo sapiens) (Q15418 whole entry): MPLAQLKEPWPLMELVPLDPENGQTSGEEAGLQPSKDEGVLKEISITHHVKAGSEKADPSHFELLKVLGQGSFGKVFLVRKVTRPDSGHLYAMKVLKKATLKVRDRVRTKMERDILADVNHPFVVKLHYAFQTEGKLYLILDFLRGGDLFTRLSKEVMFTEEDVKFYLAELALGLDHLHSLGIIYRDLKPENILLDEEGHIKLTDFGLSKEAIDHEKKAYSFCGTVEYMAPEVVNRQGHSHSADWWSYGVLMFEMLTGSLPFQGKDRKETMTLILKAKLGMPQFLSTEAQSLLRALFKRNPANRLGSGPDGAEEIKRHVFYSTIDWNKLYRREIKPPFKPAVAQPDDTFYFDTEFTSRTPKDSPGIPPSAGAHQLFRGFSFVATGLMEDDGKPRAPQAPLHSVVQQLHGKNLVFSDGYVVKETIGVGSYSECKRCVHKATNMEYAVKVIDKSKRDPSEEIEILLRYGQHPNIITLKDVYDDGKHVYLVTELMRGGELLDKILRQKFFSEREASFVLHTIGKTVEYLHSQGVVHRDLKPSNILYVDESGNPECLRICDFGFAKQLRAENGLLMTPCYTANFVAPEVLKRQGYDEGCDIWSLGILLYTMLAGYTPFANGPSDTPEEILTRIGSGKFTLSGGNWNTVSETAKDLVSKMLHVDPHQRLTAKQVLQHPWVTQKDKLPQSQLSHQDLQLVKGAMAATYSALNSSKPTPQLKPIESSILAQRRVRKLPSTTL

[13] = target: Mitogen-activated protein kinase 14 (Homo sapiens) (UniProt Q16539); assay: Inhibition of recombinant human full length SAPK2a at 1 uM using myelin basic protein as substrate incubated for 40 mins in presence of [gamma-33P]-ATP by scintillation counting method relative to control; summary of the method: as §2
Chain of Mitogen-activated protein kinase 14 (Homo sapiens) (Q16539 whole entry, the tested form may be a part): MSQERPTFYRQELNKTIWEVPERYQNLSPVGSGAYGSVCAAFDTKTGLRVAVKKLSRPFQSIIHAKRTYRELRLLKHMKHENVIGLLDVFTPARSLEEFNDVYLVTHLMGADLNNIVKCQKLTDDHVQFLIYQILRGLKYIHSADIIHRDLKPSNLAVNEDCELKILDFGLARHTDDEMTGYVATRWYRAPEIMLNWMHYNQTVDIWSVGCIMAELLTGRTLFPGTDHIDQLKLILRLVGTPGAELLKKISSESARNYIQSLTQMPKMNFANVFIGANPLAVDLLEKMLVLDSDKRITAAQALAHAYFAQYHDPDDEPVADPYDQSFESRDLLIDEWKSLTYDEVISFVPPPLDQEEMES

[14] = target: Serine/threonine-protein kinase PLK2 (Homo sapiens) (UniProt Q9NYY3); assay: Inhibition of recombinant human SNK (65 to 409 residues) at 1 uM using casein as substrate incubated for 40 mins in presence of [gamma-33P]-ATP by scintillation counting method relative to control
Chain of Serine/threonine-protein kinase PLK2 (Homo sapiens) (Q9NYY3 whole entry, looked up, the tested form may be a part): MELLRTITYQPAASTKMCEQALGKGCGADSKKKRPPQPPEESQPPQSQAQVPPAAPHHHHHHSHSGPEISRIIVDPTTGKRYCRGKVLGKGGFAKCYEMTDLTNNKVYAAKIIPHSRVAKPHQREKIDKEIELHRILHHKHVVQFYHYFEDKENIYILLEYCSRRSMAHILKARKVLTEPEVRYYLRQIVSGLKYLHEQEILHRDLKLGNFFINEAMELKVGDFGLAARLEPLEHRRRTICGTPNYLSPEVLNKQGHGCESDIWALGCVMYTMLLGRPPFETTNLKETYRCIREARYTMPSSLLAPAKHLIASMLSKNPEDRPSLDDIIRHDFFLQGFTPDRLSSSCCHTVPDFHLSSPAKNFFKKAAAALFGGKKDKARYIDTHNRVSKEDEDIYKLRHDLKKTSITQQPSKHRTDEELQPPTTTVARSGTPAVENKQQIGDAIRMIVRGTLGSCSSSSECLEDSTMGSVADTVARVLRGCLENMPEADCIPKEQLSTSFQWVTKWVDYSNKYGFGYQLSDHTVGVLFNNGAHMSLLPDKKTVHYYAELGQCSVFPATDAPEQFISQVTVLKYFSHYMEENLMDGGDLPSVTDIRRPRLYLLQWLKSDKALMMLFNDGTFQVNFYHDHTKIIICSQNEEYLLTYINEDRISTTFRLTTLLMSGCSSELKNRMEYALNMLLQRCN

[15] = target: Serine/threonine-protein kinase TAO2 (Homo sapiens) (UniProt Q9UL54); assay: Inhibition of recombinant human TAO2 (1 to 320 residues) at 1 uM using myelin basic protein as substrate incubated for 40 mins in presence of [gamma-33P]-ATP by scintillation counting method relative to control; summary of the method: as §2
[16] = target: SRSF protein kinase 1 (Homo sapiens) (UniProt Q96SB4); assay: Inhibition of recombinant human SRPK1 (2 to end residues) at 1 uM using RSRSRSRSRSRSRSR as substrate incubated for 40 mins in presence of [gamma-33P]-ATP by scintillation counting method relative to control
[17] = Toxicity in BALB/c mouse assessed as effect on blood parameter by measuring MCHC at 40 mg/kg, po administered once two days for 4 times by hematology analyzer; settings: in vivo
HUVEC = assay: Antiproliferative activity against HUVEC cells assessed as reduction in cell viability at 40 nM measured upto 72 hrs by CCK8 assay; format: functional, cell-based; settings: Homo sapiens
Summary of the method: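 HUVECs, 3×10³ cells/well, kept in 1640 medium with 10% FBS at 37°C and 5% CO₂. Cells were treated at 20 or 40 nM or vehicle, and viability was read by CCK-8 (absorbance 450 nm) at 0, 12, 24, 36, 48, 60 and 72 h. Five replicates per sample.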

MDA-MB-231 [18] = assay: Inhibition of colony formation in human MDA-MB-231 cells at 40 nM incubated for 5 days by crystal violet staining based light microscopy; format: functional, cell-based
Summary of the method: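 4 × 10^3 cells per well were cultured with graded concentrations for 5 days. Cells were then fixed with 20% methanol, stained with 0.5% crystal violet and photographed by light microscopy.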

## Cc1ccc(NC(=O)C2(C(=O)Nc3ccc(Nc4ncc(F)c(-c5cc(F)c6nc(C)n(C(C)C)c6c5)n4)cc3)CC2)cc1
[1]
  inhibition: 97%
T47D
  Activity: Active
MDA-MB-231 [2]
  Activity: Dose-dependent effect
[3]
  inhibition: 39%
[4]
  inhibition: 8%
[5]
  inhibition: 33%
[6]
  inhibition: 0%
[7]
  inhibition: 42%
[8]
  inhibition: 10%
[9]
  inhibition: 28%
[10]
  inhibition: 12%
[11]
  inhibition: 16%
[12]
  inhibition: 0%
[13]
  inhibition: 0%
[14]
  inhibition: 47%
[15]
  inhibition: 0%
[16]
  inhibition: 21%
[17]
  Activity: Non-Toxic

## COc1cc2nccc(Oc3ccc(NC(=O)C4(C(=O)Nc5ccc(F)cc5)CC4)cc3)c2cc1OC [CABOZANTINIB]
HUVEC
  inhibition: Active
MDA-MB-231 [18]
  inhibition: Active
